# Target: T1, M-phase inducer phosphatase 1 (Homo sapiens, UniProt P30304)
# T1 sequence (P30304 whole entry): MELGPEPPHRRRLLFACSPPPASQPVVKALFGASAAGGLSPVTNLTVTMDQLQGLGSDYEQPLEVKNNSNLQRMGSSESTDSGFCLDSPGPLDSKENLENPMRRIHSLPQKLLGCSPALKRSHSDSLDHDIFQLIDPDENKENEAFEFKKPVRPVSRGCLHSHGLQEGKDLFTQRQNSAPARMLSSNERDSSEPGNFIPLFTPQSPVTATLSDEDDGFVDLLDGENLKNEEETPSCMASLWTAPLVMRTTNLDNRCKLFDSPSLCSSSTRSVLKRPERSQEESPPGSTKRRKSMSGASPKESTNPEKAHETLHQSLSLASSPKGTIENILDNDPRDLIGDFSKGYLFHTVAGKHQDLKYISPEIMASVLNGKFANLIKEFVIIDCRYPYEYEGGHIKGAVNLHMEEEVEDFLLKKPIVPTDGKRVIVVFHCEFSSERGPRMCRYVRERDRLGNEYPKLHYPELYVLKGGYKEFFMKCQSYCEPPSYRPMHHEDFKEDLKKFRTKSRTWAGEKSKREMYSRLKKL
# Experiment: Inhibition of human Cdc25A phosphatase activity
# In short: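 Recombinant human Cdc25A catalytic domain; phosphatase activity measured by dephosphorylation of 40 μM O-methylfluorescein monophosphate in 50 mM Tris–HCl pH 8.0, 100 mM NaCl, 1 mM dithiothreitol. IC50 taken as mean of two–five experiments, with standard deviation reported.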
row,IC50 [µM],Compound
1,15,CCCCCCCCCCCCN1C(=O)C(=O)c2ccccc21
2,12,CC(C)CCC[C@@H](C)[C@H]1CCC2/C(=C/C(=O)O)CCC[C@@]21C (stereo not given in full)
3,> 100,O=C(O)/C=C1/C(=O)N(CCCc2ccccc2)c2ccccc21
4,> 100,CCCCCCN1C(=O)/C(=C\C(=O)O)c2ccccc21
5,12,CCCCCCCCCCN1C(=O)/C(=C\C(=O)O)c2ccccc21
6,2.9,CCCCCCCCCCCCN1C(=O)/C(=C\C(=O)O)c2ccccc21
7,1.7,CCCCCCCCCCCCCCN1C(=O)/C(=C\C(=O)O)c2ccccc21
8,37,CCCCCCCCCCCCN1C(=O)/C(=C/C(=O)OC)c2ccccc21
9,50,CCCCCCCCCCCCN1C(=O)C(CC(=O)O)c2ccccc21 (stereo not given)
10,33,CCCCCCCCCCCCN1C(=O)/C(=N/O)c2ccccc21
11,> 100,CCOCCOCCOCCN1C(=O)/C(=C/C(=O)O)c2ccccc21
12,13,CCCCCCCCCCN1C(=O)/C(=C/C(=O)O)c2ccccc21
13,2.6,CCCCCCCCCCCCN1C(=O)/C(=C/C(=O)O)c2ccccc21
14,2.3,CCCCCCCCCCCCCCN1C(=O)/C(=C/C(=O)O)c2ccccc21
15,> 100,CCCCCCN1C(=O)/C(=C/C(=O)O)c2ccccc21
16,1.9,CCCCCCCCCCCCCCCCN1C(=O)/C(=C/C(=O)O)c2ccccc21
17,39,CCCCCCCCN1C(=O)/C(=C\C(=O)O)c2ccccc21
18,1.6,CCCCCCCCCCCCCCCCN1C(=O)/C(=C\C(=O)O)c2ccccc21
19,8,CCCCCCCCCCCCn1cc(CC(=O)O)c2ccccc21
20,78,CCCCCCCCN1C(=O)/C(=C/C(=O)O)c2ccccc21

# From ChEMBL document CHEMBL1150314, “Design and synthesis of N-alkyl oxindolylidene acetic acids as a new class of potent Cdc25A inhibitors” (Bioorg Med Chem Lett, 2008)
